Data set [1] addresses Prothrombin (Homo sapiens, UniProt P00734). The experiment in a line: Inhibition of Thrombin generation was determined. It is filed as functional. An outline of the steps: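 Thrombin generation in human defibrinated platelet-poor citrated plasma at 37 °C. Cuvette held rabbit brain thromboplastin (amount giving 90 s Quick time), S-2222 (1.6 mM stock), compound in Tris-HCl pH 7.35, and CaCl2 (0.25 M stock). Plasma addition started the reaction; A405 followed 20 min. IC50 from area under curve by four-parameter logistic fit; mean with 95% CI, n = 3.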

A short description of data set [2]: Elimination half life was determined. It is filed as ADME. In short, it runs like this: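 Rats with jugular catheter (pentobarbitone anesthesia), recovered overnight, received 100 nmol/kg iv bolus. Citrated blood collected; plasma levels measured by anti-factor Xa activity using each compound as its own reference. Half-life from slope of terminal phase; mean ± SEM, n = 4.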

The test system of data set [3] is Rattus norvegicus. The experiment in a line: In vivo antithrombotic activity was determined in rats. Format: functional. An outline of the steps: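 Stasis plus hypercoagulability venous thrombosis in male Sprague-Dawley rats (250-300 g) under pentobarbitone (30 mg/kg ip). Compounds given iv (penile vein) 5 min before human tissue factor (1 ng/kg iv over 30 s). Vena cava ligated 10 s later for 20 min; thrombus dried and weighed. ED50 = 50% thrombus weight reduction; mean with 95% CI, n = 6.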

Data set [4] deals with Antithrombin-III (Homo sapiens, UniProt P01008). Description: Dissociation constant for Antithrombin-III. An outline of the steps:
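Intrinsic protein fluorescence titration at 37 °C with stirring; oligosaccharides added to Tris-HCl 0.01 M pH 7.0, 0.15 M NaCl containing 5–60 nM human AT III (purified). Complex concentrations calculated assuming 1:1 stoichiometry; KD from Scatchard analysis. Mean ± SEM, n = 3.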

In data set [5] the target is Coagulation factor X (Homo sapiens) (UniProt P00742). Description: Inhibition of blood coagulation factor Xa was determined by AT III. An outline of the steps: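 Amidolytic assay in buffer: factor Xa (7.5 nkat/mL) incubated 2 min at 37 °C with AT III (0.5 unit/mL) and oligosaccharide at various concentrations in 20 mM Tris/maleate pH 7.4, 150 mM NaCl. Residual Xa measured with S-2222 (1 mM stock); stopped after 2 min with acetic acid, A405 read. Activity versus calibrated standard; mean ± SEM, n = 3.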
Chain of Coagulation factor X (Homo sapiens) (P00742 41-179 limits assumed): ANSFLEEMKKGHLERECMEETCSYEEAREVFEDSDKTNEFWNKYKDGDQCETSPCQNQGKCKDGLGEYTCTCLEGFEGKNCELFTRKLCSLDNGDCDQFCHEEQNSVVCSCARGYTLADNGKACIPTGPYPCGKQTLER
Chain of Coagulation factor X (Homo sapiens) (P00742 235-488 limits assumed): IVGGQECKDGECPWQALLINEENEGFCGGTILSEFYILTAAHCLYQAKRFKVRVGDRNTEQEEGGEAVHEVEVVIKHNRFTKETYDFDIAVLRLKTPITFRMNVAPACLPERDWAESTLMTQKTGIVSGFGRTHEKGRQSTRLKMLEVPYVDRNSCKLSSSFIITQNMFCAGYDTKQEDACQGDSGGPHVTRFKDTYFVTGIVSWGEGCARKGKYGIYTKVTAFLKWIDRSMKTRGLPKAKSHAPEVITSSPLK

The record followed here is ChEMBL document CHEMBL1130037, “Synthesis and pharmacological properties of a close analogue of an antithrombotic pentasaccharide (SR 90107A/ORG 31540)” (J Med Chem, 1997).

Chain of Antithrombin-III (P01008 whole entry): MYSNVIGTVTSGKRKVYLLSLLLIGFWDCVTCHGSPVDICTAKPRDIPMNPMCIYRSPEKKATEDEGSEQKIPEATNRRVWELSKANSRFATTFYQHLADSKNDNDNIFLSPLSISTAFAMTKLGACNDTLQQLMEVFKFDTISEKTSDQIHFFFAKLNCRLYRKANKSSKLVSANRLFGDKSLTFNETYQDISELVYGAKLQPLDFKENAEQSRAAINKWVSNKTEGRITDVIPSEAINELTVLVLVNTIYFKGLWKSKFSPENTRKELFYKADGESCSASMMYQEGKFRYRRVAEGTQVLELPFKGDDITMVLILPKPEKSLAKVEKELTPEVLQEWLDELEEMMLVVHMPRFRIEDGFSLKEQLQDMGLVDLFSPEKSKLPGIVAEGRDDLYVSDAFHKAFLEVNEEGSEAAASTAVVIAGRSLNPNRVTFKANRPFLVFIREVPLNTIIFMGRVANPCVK

For `O=C([O-])C1O[C@@H](O[C@H]2C(O)C(NS(=O)(=O)[O-])[C@@H](O)O[C@H]2COS(=O)(=O)[O-])C(NS(=O)(=O)[O-])[C@@H](O)[C@@H]1O[C@@H]1OC(COS(=O)(=O)[O-])[C@@H](O[C@@H]2O[C@@H](C(=O)[O-])[C@@H](O[C@H]3O[C@@H](COS(=O)(=O)[O-])[C@@H](O)C(O)C3NS(=O)(=O)[O-])C(O)C2O)[C@H](OS(=O)(=O)[O-])C1OS(=O)(=O)[O-].[Na+].[Na+].[Na+].[Na+].[Na+].[Na+].[Na+].[Na+].[Na+].[Na+]` (stereo not given in full), the IC50 in data set [1] is 130 nM. This molecule also showed a half-life in data set [2] of 42 min. For the same molecule, the 50% effect level in data set [3] (ED50) was put at a dose of 0.081 mg/kg. Besides, in data set [4], the Kd is 58 nM. The Activity in data set [5] was 850 U/mg.

The IC50 is the concentration needed to halve the response being measured. As usually defined, the half-life is how long it takes for the measured level to halve. Read a low half-life as rapid decline. One may read the ED50 as the dose that gives a 50% effect, or the effect in half of the subjects. Low readings indicate an effect at a small dose, high ones a need for a large dose. The Kd is the concentration at which binding is half-saturated.
